The record followed here is ChEMBL document CHEMBL1133551, “Non-depolarizing neuromuscular blocking activity of bisquaternary amino di- and tripeptide derivatives” (J Med Chem, 2000).

The subject of assay [1] is Felis catus. As to the kind of experiment: Recovery time (25-75 %) measured for NMB activity in anesthetized cats. Type of assay: functional, organism-based. In short, it runs like this:
(§1)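 Anesthetized, ventilated cats, tibialis anterior twitch evoked by sciatic nerve stimulation at 0.1 Hz; iv doses giving 80-95% block. Onset is injection to the first maximally depressed twitch. Duration is injection to 90% spontaneous recovery relative to predrug twitch.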

Assay [2] is filed under the species Gallus gallus. Briefly: Dose causing 50% block of muscle twitch in isolated chick biventer cervicis muscle (Increase in baseline tension). The following applies: Muscle tissue, read-out: ED50 (the source's name).
The subject of assay [3] is Felis catus. As to the kind of experiment: Onset time was measured for NMB activity in anesthetized cats. Type of assay: functional. The method in brief:
as §1

Assay [4] relates to Felis catus. Briefly: Duration (90%) measured for NMB activity in anesthetized cats. Type of assay: functional. In short, it runs like this: as §1
The test system of assay [5] is Felis catus. As to the kind of experiment: Inhibitory potency in anesthetized cats. Type of assay: functional. In short, it runs like this:
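Cats of either sex (1.9-2.6 kg), anesthetized i.p. with α-chloralose 80 mg/kg plus pentobarbitone 5 mg/kg and ventilated with room air, 37 ± 1 °C. Sciatic nerve stimulated at 0.1 Hz (0.25-ms supramaximal pulses), tibialis anterior twitch recorded. Increasing doses given iv (jugular) at 30-60-min intervals.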

Assay [6] concerns Felis catus. As to the kind of experiment: Inhibition of stimulated vagus nerve-induced bradycardia in anesthetized cats. Type of assay: functional. The method in brief:
(§2)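 Anesthetized cats. Every 100 s the vagus nerve was stimulated for 10 s at 2-5 Hz to evoke bradycardia, and the cervical sympathetic nerve was stimulated to evoke nictitating membrane contraction. Near the end of experiments, logarithmically increasing iv doses were given at 100-s intervals. Doses giving 50% block were obtained by regression and interpolation.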

Assay [7] in a line: (§3) Dose causing 50% block of muscle twitch in isolated chick biventer cervicis muscle. Type of assay: functional. The settings on record: Gallus gallus, Muscle tissue; read-out: ED50 (the source's name). The method in brief: (§4)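 Isolated chick biventer cervicis nerve-muscle preparation; bath fluid gassed with 5% CO2 in O2, pH 7.4. Motor nerves stimulated at 0.1 Hz with 0.2-ms rectangular pulses at supramaximal voltage to give indirect twitches. Concentration-twitch inhibition lines fitted by least squares, and the concentration producing 50% twitch block (µM) was read off.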

The species entered for assay [8] is Gallus gallus. As to the kind of experiment: -logED50 value for chick biventer determined. Type of assay: functional. In short, it runs like this:
as §4

Assay [9] is filed under the species Gallus gallus. Described as §3. Type of assay: functional, Muscle tissue. The method in brief:
as §4

For assay [10], the species on record is Felis catus. As to the kind of experiment: Inhibition of stimulated vagus nerve-induced bradycardia. Type of assay: functional. In short, it runs like this:
as §2

Assay [11] is filed under the species Felis catus. Briefly: Inhibition of superior cervical nerve-induced contractions of the nictitating membrane. Type of assay: functional. In short, it runs like this: as §2
Assay [12] is described as follows: Dose causing 50% block of muscle twitch in isolated chick biventer cervicis muscle (Increase in baseline tension). The settings on record: Gallus gallus, Muscle tissue; read-out: ED50 (the source's name).
Assay [13] deals with Felis catus. As to the kind of experiment: Inhibitory potency in anesthetized cats, and Onset time is reported. Type of assay: functional. The method in brief: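 Anesthetized cats (alpha-chloralose/pentobarbitone i.p., ventilated, 37 ± 1 °C). Tibialis anterior twitch evoked via sciatic nerve at 0.1 Hz, 0.25-ms supramaximal pulses. Increasing i.v. (jugular) doses at 30-60-min intervals. ED50 interpolated from log dose lines over 15-85% block. Onset, from injection to first maximally depressed twitch, measured at doses giving 80-95% block.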

Assay [14] has as its system Monkey. Briefly: Recovery time (25-75 %) measured for NMB activity in anesthetized rhesus monkeys. Type of assay: functional, organism-based. The settings on record: Cercopithecidae. In short, it runs like this:
(§5)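 Anesthetized, ventilated Rhesus monkeys; iv dosing at 3 × the 90% blocking dose. Onset is injection to the first maximally depressed twitch. Duration is injection to 90% spontaneous recovery versus predrug twitch.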

For assay [15], the system named is Felis catus. As to the kind of experiment: Inhibition of superior cervical nerve-induced contractions of the nictitating membrane in anesthetized cats. Type of assay: functional. In short, it runs like this:
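Cats of either sex (1.9-2.6 kg), anesthetized with i.p. alpha-chloralose 80 mg/kg plus pentobarbitone 5 mg/kg, ventilated to keep arterial pH 7.3-7.4, 37 ± 1 °C. Nictitating membrane contractions evoked by cervical sympathetic nerve stimulation, recorded every 100 s. Logarithmically increasing doses injected into the jugular vein at 100-s intervals; 50%-blocking dose obtained by regression and interpolation.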

The test system of assay [16] is Monkey. As to the kind of experiment: Duration (90%) measured for NMB activity in anesthetized rhesus monkeys. Type of assay: functional, Cercopithecidae. The method in brief: as §5
The subject of assay [17] is Monkey. As to the kind of experiment: Onset time was measured for NMB activity in anesthetized rhesus monkeys. Type of assay: functional, Cercopithecidae. In short, it runs like this:
as §5

The test system of assay [18] is Felis catus. As to the kind of experiment: Inhibition of superior cervical nerve-induced contractions of the nictitating membrane in anesthetized cats; Pre- and post-block increases in twitch tension and short-lived muscle fasciculations 20-30 s after dosing. Type of assay: functional, organism-based. The method in brief:
as §2

The test system of assay [19] is Monkey. As to the kind of experiment: Inhibitory potency in anesthetized rhesus monkeys. Type of assay: functional. The following applies: Cercopithecidae, in Macaca mulatta.

Consider `COc1ccc(CC2c3cc(OC)c(OC)cc3CC[N+]2(C)CCC(=O)OCCCCCOC(=O)CC[N+]2(C)CCc3cc(OC)c(OC)cc3C2Cc2ccc(OC)c(OC)c2)cc1OC` (stereo unspecified), for which the Recovery in assay [1] amounted to 5.9 min. Further, the EC50 in assay [2] is 410 nM. The same molecule showed an Onset in assay [3] of 5.8 min. This molecule also returned a Duration in assay [4] of 19.4 min. For the same molecule, the ED50 in assay [5] was determined as 0.1 µmol/kg; in assay [6], 1.6 µmol/kg.

For the molecule `C[N+]1(CCNC(=O)C(Cc2ccccc2)NC(=O)C[N+]2(C)CCCCC2)CCOCC1` (stereo unspecified), in assay [7], the EC50 was 407000 nM. In [8], this molecule showed a pCB50 of 3.39.

Take `C[N+](C)(C)CC(=O)NCC(=O)NCC[N+]1(C)CCOCC1`: the EC50 in assay [9] (Gallus gallus, Muscle tissue, read-out: ED50 (the source's name)) was over 390000 nM.

As to `O=C(C[N+]1(Cc2ccc([N+](=O)[O-])cc2)CCCCC1)NC(Cc1ccccc1)C(=O)NCC[N+]1(Cc2ccc([N+](=O)[O-])cc2)CCOCC1.[Br-].[Br-]` (stereo unspecified), the ED50 in assay [10] is 0.8 µmol/kg; in assay [11], over 11.2 µmol/kg; in [9], 19800 nM; in assay [5], 10.1 µmol/kg.

On to `CC(=O)O[C@H]1C[C@@H]2CC[C@@H]3[C@H](CC[C@@]4(C)[C@H]3C[C@H]([N+]3(C)CCCCC3)[C@@H]4OC(C)=O)[C@@]2(C)C[C@@H]1[N+]1(C)CCCCC1` [PANCURONIUM], for which, in assay [1], the Recovery was determined as 4 min. Further, in [12], the EC50 was 200 nM. This molecule also yielded an Onset in assay [3] of 4.1 min. In addition, in assay [4], the Duration was determined as 11.7 min. The ED50 in assay [13] is 0.03 µmol/kg; in assay [6], 0.07 µmol/kg. The molecule also displayed a pCB50 in assay [8] of 6.7.

In the case of `C=CC[N+]1([C@H]2C[C@H]3[C@@H]4CC[C@H]5C[C@H](O)[C@@H](N6CCOCC6)C[C@]5(C)[C@H]4CC[C@]3(C)[C@H]2OC(C)=O)CCCC1` [ROCURONIUM], the Recovery in assay [14] was 5 min; in assay [1] it was 2.9 min. Moreover, the EC50 in assay [12] came out at 760 nM. Moreover, the ED50 in [15] is 0.16 µmol/kg; in assay [13], 0.25 µmol/kg; in assay [6], 2.17 µmol/kg. Moreover, the figures for the Duration in [16] and in assay [4] were 13.6 min and 8.3 min, respectively. Besides, the Onset stood at 3.1 min in [17] and 2 min in [3]. The pCB50 in [8] was found to be 6.12.

`C[N+](C)(C)CCOC(=O)CCC(=O)OCC[N+](C)(C)C` [SUXAMETHONIUM]: the Recovery in [14] amounted to 2.9 min; in assay [1], 1.9 min. Besides, the EC50 in [2] turned out to be 540 nM. Also, the Duration amounted to 9.7 min in assay [16] and 5.7 min in assay [4]. Further, the ED50 result in assay [18] was “Pre- and post-block increases in twitch tension and short-lived muscle fasciculations 20-30 s after dosing”; in [5] it was 0.11 µmol/kg. The Onset turned out to be 1.5 min in assay [17] and 1.7 min in assay [3]. In [19], this molecule yielded an ED90 of 5.04 µmol/kg.
